We go through four compounds from ChEMBL document CHEMBL1143123, “Novel analogs of D-e-MAPP and B13. Part 2: signature effects on bioactive sphingolipids” (2008).

The test system of assay [1] is MCF7. Put plainly: Increase in endogenous C16-ceramide level in human MCF7 cells after 24 hrs. The assay is classed as functional. In short, it runs like this:
(§1)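 MCF7 cells grown in RPMI 1640 with 10% FCS at 37 °C, 5% CO2. Seeded at ~50% density (1×10^6 cells), treated 24 h later with compounds in ethanol (0.1% final); controls got ethanol only. Cells washed in cold PBS and lipids extracted. Cer species and Sph quantified by HPLC-MS/MS (MRM, positive ion) against internal standards and calibration curves. Values given as pmol/nmol phospholipid and compared with ethanol controls.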

For assay [2], the system named is MCF7. Description: Increase in endogenous C16-ceramide level in human MCF7 cells at 10 uM upto 0.5 hrs. The assay is classed as functional, cell-based. In short, it runs like this:
as §1

For assay [3], the system named is MCF7. Put plainly: Increase in endogenous sphingosine-1-phosphate level in human MCF7 cells after 5 to 10 hrs. The assay is classed as functional, cell-based. In short, it runs like this:
(§2)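 MCF7 cells grown in RPMI 1640 with 10% FCS at 37 °C in 5% CO2. Seeded near 50% density and treated 24 h later with compound in ethanol (0.1% final); controls got ethanol alone. Cells washed in cold PBS and extracted. Cer species, Sph and S1P measured by HPLC-MS/MS (C8 column, positive-ion MRM) against internal standards and calibration curves. Results given as pmol/nmol phospholipid phosphate, relative to ethanol controls.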

Assay [4] has as its system MCF7. Put plainly: Increase in endogenous sphingosine level in human MCF7 cells after 24 hrs. The assay is classed as functional. In short, it runs like this:
as §2

The test system of assay [5] is MCF7. Put plainly: Increase in endogenous C24-ceramide level in human MCF7 cells upto 24 hrs. The assay is classed as functional. In short, it runs like this:
as §2

Assay [6] deals with MCF7. Put plainly: Increase in endogenous C24-ceramide level in human MCF7 cells at 10 uM upto 0.5 hrs. The assay is classed as functional, cell-based. In short, it runs like this: as §1
In assay [7] the test system is MCF7. Description: Increase in endogenous C24:1-ceramide level in human MCF7 cells upto 24 hrs. The assay is classed as functional. The method in brief: as §2
The subject of assay [8] is MCF7. Description: Decrease in endogenous sphingosine level in human MCF7 cells at 10 uM upto 0.5 hrs. The assay is classed as functional, cell-based. The method in brief: as §1
In assay [9] the test system is MCF7. Description: Increase in endogenous C14-ceramide level in human MCF7 cells at 10 uM upto 24 hrs. The assay is classed as functional. The method in brief: as §1
In assay [10] the test system is MCF7. Description: Increase in endogenous C14-ceramide level in human MCF7 cells after 24 hrs. The assay is classed as functional. The method in brief:
as §1

The test system of assay [11] is MCF7. Description: Increase in endogenous C24:1-ceramide level in human MCF7 cells after 24 hrs. The assay is classed as functional. The method in brief:
as §2

Assay [12] has as its system MCF7. Description: Increase in endogenous C16-ceramide level in human MCF7 cells upto 24 hrs. The assay is classed as functional. The method in brief:
as §1

Assay [13] relates to MCF7. Description: Increase in endogenous C24:1-ceramide level in human MCF7 cells at 10 uM upto 0.5 hrs. The assay is classed as functional, cell-based. The method in brief:
as §2

The subject of assay [14] is MCF7. Description: Increase in endogenous C24-ceramide level in human MCF7 cells after 24 hrs. The assay is classed as functional. The method in brief:
as §1

In assay [15] the test system is MCF7. Description: Decrease in endogenous sphingosine level in human MCF7 cells at 10-50 uM after 24 hrs. The assay is classed as functional, cell-based. In short, it runs like this: as §1
Assay [16] deals with MCF7. Put plainly: Increase in endogenous ceramide level in human MCF7 cells at 10 to 50 uM after 24 hrs. The assay is classed as functional, cell-based. The method in brief:
as §2

Assay [17] concerns MCF7. Description: Increase in endogenous C24:1-ceramide level in human MCF7 cells at 10 uM within 30 mins. The assay is classed as functional, cell-based. The method in brief:
as §2

In assay [18] the test system is MCF7. Description: Decrease in endogenous C24-ceramide level in human MCF7 cells at 10 uM after 18 hrs. The assay is classed as functional, cell-based. The method in brief:
as §1

Assay [19] has as its system MCF7. Description: Decrease in endogenous sphingosine level in human MCF7 cells at 10 uM upto 2.5 hrs. The assay is classed as functional, cell-based. In short, it runs like this:
as §1

In assay [20] the test system is MCF7. Put plainly: Decrease in endogenous C24-ceramide level in human MCF7 cells upto 20 uM after 24 hrs. Further details: scale not given: the % may be the effect or the level left. The assay is classed as functional. The method in brief:
as §1

The subject of assay [21] is MCF7. Put plainly: Increase in endogenous sphingosine level in human MCF7 cells at 10 uM within 30 mins. The assay is classed as functional. In short, it runs like this: as §2
Assay [22] concerns MCF7. Description: Decrease in endogenous ceramide level in human MCF7 cells at 10 uM after 24 hrs. The arrangement: scale not given: the % may be the effect or the level left. The assay is classed as functional. The method in brief:
as §1

Assay [23] concerns MCF7. Description: Decrease in endogenous sphingosine level in human MCF7 cells at 50 uM after 24 hrs. The assay is classed as functional. Further details: scale not given: the % may be the effect or the level left. The method in brief:
as §1

Assay [24] concerns MCF7. Description: Decrease in endogenous C16-ceramide level in human MCF7 cells at 10 uM after 18 hrs. The assay is classed as functional, cell-based. In short, it runs like this:
as §1

The subject of assay [25] is MCF7. Put plainly: Decrease in endogenous sphingosine level in human MCF7 cells at 20 uM after 24 hrs. The assay is classed as functional, cell-based. In short, it runs like this:
as §1

Assay [26] has as its system MCF7. Description: Decrease in endogenous C24:1-ceramide level in human MCF7 cells upto 20 uM after 24 hrs. The assay is classed as functional. The arrangement: scale not given: the % may be the effect or the level left. The method in brief:
as §1

Assay [27] deals with MCF7. Put plainly: Increase in endogenous C16-ceramide level in human MCF7 cells at >25 uM after 24 hrs. The assay is classed as functional, cell-based. In short, it runs like this:
as §1

The subject of assay [28] is MCF7. Put plainly: Growth inhibition of human MCF7 cells after 48 hrs. The assay is classed as functional, cell-based.
In assay [29] the test system is MCF7. Put plainly: Increase in endogenous C16-ceramide level in human MCF7 cells at 10 uM within 30 mins. The assay is classed as functional, cell-based. The method in brief: as §1
Assay [30] relates to MCF7. Description: Decrease in endogenous sphingosine level in human MCF7 cells at 5 uM after 24 hrs. The arrangement: scale not given: the % may be the effect or the level left.
Assay [31] relates to MCF7. Put plainly: Increase in endogenous C24-ceramide level in human MCF7 cells at 10 uM within 30 mins. The assay is classed as functional, cell-based. In short, it runs like this: as §2
Assay [32] relates to MCF7. Description: Increase in endogenous C24-ceramide level in human MCF7 cells at 10 uM upto 2.5 hrs. The assay is classed as functional, cell-based. In short, it runs like this:
as §1

Assay [33] relates to MCF7. Description: Decrease in endogenous C24:1-ceramide level in human MCF7 cells at 10 uM upto 2.5 hrs. The assay is classed as functional, cell-based. In short, it runs like this:
as §1

Assay [34] concerns MCF7. Description: Increase in endogenous ceramide level in human MCF7 cells at 50 uM after 24 hrs. The assay is classed as functional. The method in brief:
as §2

Assay [35] relates to MCF7. Put plainly: Increase in endogenous C24:1-ceramide level in human MCF7 cells at >30 uM after 24 hrs. The assay is classed as functional, cell-based. In short, it runs like this: as §2
Assay [36] has as its system MCF7. Put plainly: Increase in endogenous ceramide level in human MCF7 cells at >25 uM after 24 hrs. The assay is classed as functional, cell-based. The method in brief:
as §2

The subject of assay [37] is MCF7. Put plainly: Decrease in endogenous sphingosine level in human MCF7 cells upto 50 uM after 24 hrs. The assay is classed as functional, cell-based. The method in brief: as §1
In assay [38] the test system is MCF7. Description: Decrease in endogenous C24-ceramide level in human MCF7 cells at 10 uM after 24 hrs. The assay is classed as functional. Further details: scale not given: the % may be the effect or the level left. In short, it runs like this: as §1
Assay [39] deals with MCF7. Put plainly: Decrease in endogenous sphingosine level in human MCF7 cells at >2.5 uM after 24 hrs. The assay is classed as functional, cell-based. The method in brief:
as §1

In assay [40] the test system is MCF7. Put plainly: Increase in endogenous C24:1-ceramide level in human MCF7 cells upto 5 uM after 24 hrs. The assay is classed as functional, cell-based. The method in brief: as §2
Assay [41] deals with MCF7. Put plainly: Decrease in endogenous C16-ceramide level in human MCF7 cells at 10 uM after 24 hrs. The assay is classed as functional. The arrangement: scale not given: the % may be the effect or the level left. In short, it runs like this:
as §1

For assay [42], the system named is MCF7. Description: Decrease in endogenous sphingosine level in human MCF7 cells upto 5 uM after 24 hrs. The assay is classed as functional, cell-based. In short, it runs like this:
as §1

In assay [43] the test system is MCF7. Put plainly: Decrease in endogenous C16-ceramide level in human MCF7 cells upto 5 uM after 24 hrs. The assay is classed as functional, cell-based. In short, it runs like this: as §1
Assay [44] concerns MCF7. Put plainly: Decrease in endogenous C24:1-ceramide level in human MCF7 cells at 10 uM. Further details: scale not given: the % may be the effect or the level left.
The subject of assay [45] is MCF7. Description: Decrease in endogenous C24-ceramide level in human MCF7 cells upto 5 uM after 24 hrs. The assay is classed as functional, cell-based. In short, it runs like this:
as §1

The source made the active and inactive calls. The calls are words filed in the database; no cut-off is given here.

For `O=C(CCCCCCCCCCCCCCC[n+]1ccccc1)N[C@H](CO)[C@H](O)c1ccc([N+](=O)[O-])cc1.[Br-]`, the Activity in assay [1] was 800%; in assay [4] it was 350%; in [5], 130%; in [7], 260%; in [9], 760%; in assay [10], 800%. Moreover, the values for the Activity in assay [11], in [12] and in assay [14] were 270%, 820% and 140%, respectively. Besides, the result in [2], in assay [3], in [6], in [8] and in assay [13] was Active.
Consider `CCCCCCCCCCCCCC(=O)N[C@@H](C)[C@@H](O)c1ccccc1`, for which the result in assay [15] and in assay [16] was inactive.
For the compound `CCCCCCCCCCCCNC(=O)N[C@H](CO)[C@H](O)c1ccc([N+](=O)[O-])cc1`, the result in assay [17], in [18], in [19], in assay [21], in assay [24] and in [25] was Active. Moreover, the result in assay [27], in assay [28], in assay [29], in [31], in assay [32] and in [33] was Active. Besides, in assay [35], the outcome was Active. Moreover, the Activity in assay [20] turned out to be 80%; in [22], 90%; in assay [23] it was 45%; in assay [26], 80%; in assay [30], 80%; in assay [34] it was 170%.
As to `CCCCCCCCCCCCCC(=O)N[C@H](C)[C@@H](O)c1ccccc1`, the outcome in assay [36], in assay [37], in assay [39], in assay [40], in assay [42] and in [43] was Active. The outcome in [45] was Active. Besides, the Activity in assay [38], in assay [41] and in [44] was 30% in each case.
